In article PMC6189524 (Journal of Functional Foods, 2018):

Assays:
[1] = In vitro gastric-duodenal digestion; format: in vitro ADME; conditions: both snack and vegetable meals
[2] = Determination of phytochemicals in food products; conditions: for change during the baking process (dough to final product): snack ratio broccoli:onion:carrot:parsley = 2.1:5.5:11.4:1
[3] = ref Rothwell, Day, & Morgan, 2005; cited from earlier work
Caco-2/TC7 cells = assay: Uptake of quercetin and apigenin by Caco-2/TC7 cells from digestates; format: in vitro ADME; conditions: all digestates and DMEM-only control; p < 0.05
Procedure, shortened: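 Clear supernatants from simplified simulated stomach/small-intestine digestion (with amylase) were diluted 1:1 in DMEM and applied to Caco-2/TC7 cells; DMEM with 40 µM quercetin or apigenin served as control. Uptake was summed from metabolites in medium, metabolites in cells and aglycone in cells, and the rate was this total divided by time. Mean ± SD, n = 3.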

Caco-2/TC7 monolayer = assay: Transport; format: in vitro ADME; conditions: p < 0.05
Procedure, shortened: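 Snack or vegetable-mix samples went through a simplified simulated gastric/small-intestinal digestion including amylase, run to completion and centrifuged to clear supernatant. Supernatant mixed 1:1 with DMEM was applied to Caco-2/TC7 monolayers; DMEM with 40 µM quercetin or apigenin served as the buffer control. Papp = (dQ/dt)/(Co·A), from total basolateral metabolites plus aglycone; mean ± SD, n = 3.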

[4] = Human bioavailability study: 24 h urinary excretion; format: in vivo; conditions: humans; for 24 h urinary excretion, Snack: after 75 g baked snack; for 24 h urinary excretion, Snack / 24 h urinary excretion, Vegetable meal: per mg intake of corresponding compound; for 24 h urinary excretion, Vegetable meal: after 461 g vegetable meal
Procedure, shortened: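 Adult volunteers fasted overnight (≥10 h), then gave a fasted blood sample and spot urine. Each study meal was eaten within a targeted 15 min under nurse supervision. Urine was collected over 24 h postprandially, extracted liquid-liquid and analysed by LCMS for aglycones plus glucuronide, glucoside and sulfate conjugates. Results were expressed per mg intake, and the two meals were compared by paired t-test.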

Row | Structure (SMILES) | 24 h urinary excretion, Difference (absolute) vegetable meal vs snack [4] | urinary levels in 24 h urine, snack versus vegetable meal (paired t-test) [4] | 24 h urinary excretion, Snack [4] | 24 h urinary excretion, Vegetable meal [4] | also measured
1 | CC1=C(/C=C/C(C)=C/C=C/C(C)=C/C=C/C=C(C)/C=C/C=C(C)/C=C/C2=C(C)CCCC2(C)C)C(C)(C)CCC1 [β-carotene] | – | – | – | – | present in the liquid phase after in vitro digestion [1]: no detectable; yield in the final product ([2]; dough with only carrots, after baking): 31.8 % (w/w); threshold value above which lost during the baking process ([2]; final snack product): 10–13 mg per 100 g dry matter
2 | O=c1cc(-c2ccc(O)cc2)oc2cc(O)cc(O)c12 [apigenin] | 0.19 nmol per mg intake | not significantly different | 3.37 ± 6.6 nmol/mg intake | 3.55 ± 4.6 nmol/mg intake | lipophilicity compared to quercetin [3]: higher lipophilicity; rate of uptake compared to quercetin (Caco-2/TC7 cells): significantly higher; change during the baking process (dough to final product) [2]: +6%; Papp compared to quercetin (Caco-2/TC7 monolayer): higher
3 | C[S+]([O-])CCCCN=C=S (stereo not drawn) [Sulforaphane] | 7.47 nmol per mg intake | – | 36.25 ± 27.9 nmol/mg intake | 43.72 ± 44.2 nmol/mg intake | –
4 | O=c1c(OS(=O)(=O)O)c(-c2ccc(O)c(O)c2)oc2cc(O)cc(O)c12 [Quercetin-3-sulfate] | 0.79 nmol per mg intake | – | 2.58 ± 1.9 nmol/mg intake | 3.36 ± 1.8 nmol/mg intake | –
5 | O=C(O)[C@H]1O[C@@H](Oc2cc(O)c3c(=O)cc(-c4ccc(O)cc4)oc3c2)[C@H](O)[C@@H](O)[C@@H]1O [A-7-GlcA] | 0.99 nmol per mg intake | – | 6.32 ± 8.1 nmol/mg intake | 5.33 ± 6.6 nmol/mg intake | –
6 | COc1cc(-c2oc3cc(O)cc(O)c3c(=O)c2O[C@@H]2O[C@H](C(=O)O)[C@@H](O)[C@H](O)[C@H]2O)ccc1O [IR-3-GlcA, isorhamnetin-3-glucuronide] | 1.07 nmol per mg intake | significantly differed | 1.60 ± 2.0 nmol/mg intake | 2.67 ± 2.7 nmol/mg intake | –
7 | O=c1c(O[C@@H]2O[C@H](CO)[C@@H](O)[C@H](O)[C@H]2O)c(-c2ccc(O)c(O)c2)oc2cc(O)cc(O)c12 [Quercetin-3-Glc, quercetin-3-O-glucoside] | 0.03 nmol per mg intake | – | 0.04 ± 0.1 nmol/mg intake | 0.07 ± 0.1 nmol/mg intake | –
8 | O=C(O)[C@H]1O[C@@H](Oc2c(-c3ccc(O)c(O)c3)oc3cc(O)cc(O)c3c2=O)[C@H](O)[C@@H](O)[C@@H]1O [Quercetin-3-GlcA, quercetin-3-glucuronide] | 0.23 nmol per mg intake | – | 4.17 ± 3.3 nmol/mg intake | 4.40 ± 2.5 nmol/mg intake | –
9 | O=c1cc(-c2ccc(O)cc2)oc2cc(O[C@@H]3O[C@H](CO)[C@@H](O)[C@H](O)[C@H]3O)cc(O)c12 [A-7-Glc, apigenin-7-O-glucoside] | 0.05 nmol per mg intake | – | 0.15 ± 0.4 nmol/mg intake | 0.21 ± 0.3 nmol/mg intake | –
10 | CC1=C[C@H](O)CC(C)(C)[C@H]1/C=C/C(C)=C/C=C/C(C)=C/C=C/C=C(C)/C=C/C=C(C)/C=C/C1=C(C)C[C@@H](O)CC1(C)C [lutein] | – | – | – | – | present in the liquid phase after in vitro digestion [1]: around 0.4 mg
11 | CC(=O)N[C@@H](CSC(=S)NCCCC[S+](C)[O-])C(=O)O (stereo partly drawn) [Sulforaphane-NAC, sulforaphane-N-acetyl-cysteine] | 236.4 nmol per mg intake | approached significance | 272.17 ± 280.8 nmol/mg intake | 508.54 ± 450.9 nmol/mg intake | –

Second part, led by results:

Row | 24 h urinary excretion, Difference (absolute) vegetable meal vs snack [4] | urinary levels in 24 h urine, snack versus vegetable meal (paired t-test) [4] | 24 h urinary excretion, Snack [4] | 24 h urinary excretion, Vegetable meal [4] | Structure (SMILES) | also measured
12 | – | not significantly different | – | – | C[S+]([O-])CCCC/C(=N\OS(=O)(=O)O)S[C@@H]1O[C@H](CO)[C@@H](O)[C@H](O)[C@H]1O (stereo partly drawn) [glucoraphanin] | change during the baking process (dough to final product) [2]: −14%
13 | 0.38 nmol per mg intake | not significantly different | 0.34 ± 0.7 nmol/mg intake | 0.72 ± 1.3 nmol/mg intake | O=c1c(O)c(-c2ccc(O)c(O)c2)oc2cc(O)cc(O)c12 [quercetin] | change during the baking process (dough to final product) [2]: +12%
